# A selection: hits, their analogues and other compounds. The true share with any hit is near 2.1%.
# aDG glyco up = activators of alpha-DG glycosylation, primary screen, uHTS, Pro5-aDG cells, AlphaScreen; alpha-DG glycosylation AlphaScreen (IIH6); 0% Pro5, 100% B10-LARGE cell signal; activation, % at 10 µM; 360,000 compounds, 0.22% hits; AID 624168, 2012;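 active means activation of at least 8% versus controls, or a plate z-score of at least 8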;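 further: Pro5 are CHO cells carrying HIG-tagged alpha-DG that lacks glycosylation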
# B2AR ag = beta2AR agonists driving receptor internalization, primary screen, cell-based, FAP fluorogen, flow cytometry. Am2.2-beta2AR cells. 340,000 compounds, 0.43% hits. response, % (test concentration not listed). AID 504454, 2011;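 active means response above a set limit, near 3 SD of response in nonfluorescent compounds, cut at about 42% in these data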
# Target sequence (P07550 whole entry, looked up): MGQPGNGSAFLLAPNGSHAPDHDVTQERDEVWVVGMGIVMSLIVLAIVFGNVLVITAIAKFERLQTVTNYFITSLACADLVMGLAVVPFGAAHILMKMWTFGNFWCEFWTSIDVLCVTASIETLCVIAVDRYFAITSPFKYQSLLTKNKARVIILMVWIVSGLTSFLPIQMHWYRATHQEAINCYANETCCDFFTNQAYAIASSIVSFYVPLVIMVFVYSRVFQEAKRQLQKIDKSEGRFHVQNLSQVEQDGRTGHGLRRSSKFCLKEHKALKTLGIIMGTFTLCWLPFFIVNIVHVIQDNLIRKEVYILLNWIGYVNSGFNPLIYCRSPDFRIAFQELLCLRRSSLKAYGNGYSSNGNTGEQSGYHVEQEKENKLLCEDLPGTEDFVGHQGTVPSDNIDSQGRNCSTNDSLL
# UCH37 inh = inhibitors of human UCH37 deubiquitinase, primary screen, biochemical, Ub-AMC cleavage, fluorescence. Ubiquitin carboxyl-terminal hydrolase isozyme L5 (Homo sapiens), Q9Y5K5. purified proteasome/UCH37. inhibition, % (concentration not given with the values). 330,000 compounds, 0.33% hits. AID 588478, 2011;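 active means mean inhibition over replicate wells above about 20%, limit read from the data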;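 further: 0% = compound-free wells with enzyme and 100% = wells lacking proteasome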
# Target sequence (Q9Y5K5 whole entry, looked up): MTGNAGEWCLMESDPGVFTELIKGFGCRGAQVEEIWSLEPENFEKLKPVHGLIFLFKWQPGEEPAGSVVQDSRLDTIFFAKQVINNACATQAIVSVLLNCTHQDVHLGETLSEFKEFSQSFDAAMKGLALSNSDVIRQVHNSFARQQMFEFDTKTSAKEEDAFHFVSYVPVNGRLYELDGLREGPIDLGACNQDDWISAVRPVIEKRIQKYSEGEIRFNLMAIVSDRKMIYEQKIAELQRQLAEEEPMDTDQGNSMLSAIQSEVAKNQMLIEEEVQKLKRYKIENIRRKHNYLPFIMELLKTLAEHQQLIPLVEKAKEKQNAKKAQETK
#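 Material: Human UCH37 enzyme supplied as purified proteasome complex | Schedule: 30 min preincubation with enzyme, 25 min cleavage at room temperature | Detection: AMC fluorescence 355/460 nm | Measure: % inhibition of Ub-AMC cleavage fluorescence | Controls: Wells without proteasome as full block, compound-free enzyme plus substrate as uninhibited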
# H9c2 protect = cardioprotection against H2O2-induced cell death, primary screen, uHTS, H9c2 cells, ATPLite luminescence; H9c2 cardiomyocytes, H2O2 injury protection, 2 h; protection from H2O2 cell death, % at 20 µM; 360,000 compounds, 0.63% hits;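 active means compounds giving at least 50% protection of heart cells from peroxide-induced death in the single-dose screen, raw or plate-pattern-corrected value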;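 further: 0% = DMSO wells with peroxide and 100% = DMSO wells without peroxide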
# PfGluPho inh = PfG6PD enzyme inhibitors, primary screen, biochemical, fluorescence intensity, uHTS; 350,000 compounds, 0.78% hits; inhibition, % at 20 µM; glucose-6-phosphate dehydrogenase-6-phosphogluconolactonase (Plasmodium falciparum 3D7); PfGluPho enzyme, NADPH resazurin-diaphorase fluorescence;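 active means inhibition reaching at least a set limit at 20 µM in the primary screen, cut at about 59% in these data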;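 further: 0% = DMSO wells with substrate and 100% = DMSO wells lacking glucose-6-phosphate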
# HKDC1 inh = HKDC1 hexokinase inhibitors, primary screen, biochemical, fluorescence, uHTS. Q2TB90. recombinant HKDC1, G6PDH/diaphorase resazurin coupled fluorescence. inhibition, % at 20 µM. 340,000 compounds, 0.16% hits. AID 493160, 2011;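 active means inhibition above about 35% when tested at 20 µM, limit read from the data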;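 further: plate controls were DMSO wells with enzyme for no effect and DMSO wells lacking enzyme for full effect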
#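 Assay system – recombinant HKDC1 (HK5) hexokinase enzyme, produced in-house · Input – HKDC1 at 5 µg/mL · Reagent – glucose plus 1 mM ATP as hexokinase substrates · Timing – 90 min reaction incubation at room temperature, dark · Measured by – G6PDH/diaphorase-coupled fluorescence, 1 mM NADP, 100 µM resazurin, 525/613 nm · Benchmarks – DMSO-enzyme wells negative, buffer-substituted wells positive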
# PfG6PD confirm = PfG6PD inhibitors, hit retest, confirmation, biochemical, fluorescence intensity, single concentration; recombinant PfGluPho, NADPH-diaphorase-resazurin fluorescence; shares compounds with PfGluPho inh; inhibition, % at 20 µM; 2,400 compounds, 34% hits;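 active means inhibition of at least 50% at 20 µM in any single replicate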;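 further: 0% = DMSO with substrate and 100% = DMSO lacking glucose-6-phosphate substrate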
# Diaph ctr 10uM = diaphorase inhibitors and chemical oxidizers, confirmation, counter-screen for P. falciparum G6PD inhibitor project, biochemical, fluorescence intensity, 10 µM NADPH. shares compounds with PfGluPho inh. diaphorase-coupled resazurin reduction, NADPH 10 uM. inhibition, % at 20 µM. 820 compounds, 39% hits. AID 504862, 2011;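 active means average inhibition reaching 50% or more with the compound at 20 µM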;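 further: resorufin red fluorescence formed as diaphorase reduces resazurin using NADPH; 0% = DMSO with enzyme and 100% = DMSO without enzyme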
# Diaph ctr 30uM = diaphorase inhibitors and chemical oxidizers, confirmation, counter-screen for P. falciparum G6PD inhibitor project, biochemical, fluorescence intensity, 30 µM NADPH; shares compounds with PfGluPho inh; Diaphorase/resazurin coupled assay, resorufin fluorescence; inhibition, % at 20 µM; 820 compounds, 29% hits; AID 504863, 2011;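 active means inhibition averaging 50% or more, tested at 20 µM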;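 further: 0% = DMSO with enzyme and 100% = DMSO wells lacking diaphorase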
# Active calls of the source: *; i = inactive; x = no result given.
SMILES,aDG glyco up,B2AR ag,UCH37 inh,H9c2 protect,PfGluPho inh,HKDC1 inh,PfG6PD confirm,others
Oc1ccc(/C=N/NC(=S)Nc2cccnc2)c(O)c1O,0.1,67.3*,x,3.7,80.3*,10.2,67.1*,Diaph ctr 10uM=55.4*;Diaph ctr 30uM=80.2*
c1cc2c(cc1NC1CCCCCC1)OCO2,-0.2,-10.5,0.8,0.3,62.4*,4.9,60.6*,Diaph ctr 10uM=2.2;Diaph ctr 30uM=-2.4
Cc1cc(Nc2ccc(C)c(Cl)c2)nc(N2CCOCC2)n1,0.1,16.0,-0.4,-1.1,65.8*,-1.6,7.6,
COc1ccc(OC)c(/C=N/NC(=O)CCCC(=O)Nc2cccc(Br)c2)c1,0.8,3.3,x,-5.8,75.3*,6.4,36.4,
NS(=O)(=O)c1ccc(O)c(NC(=O)c2ccc([N+](=O)[O-])o2)c1,0.1,-9.7,5.5,38.0,77.7*,-9.9,14.3,
O=C(Nc1ccc(N2CCOCC2)cc1)c1ccc2ncsc2c1,0.6,-2.6,3.8,-5.0,66.4*,-4.2,21.9,
COc1ncnc2c1oc1nc(CC(C)C)c3c(c12)CCCC3,0.1,-15.7,1.6,-12.9,23.9,5.1,x,
COc1ccc(/C=N/Nc2nncn2N)cc1Br,0.1,-7.6,x,0.0,79.3*,14.2,39.7,
COc1ccc(OC)c(-c2c3c([nH]c(=S)c2C#N)CCCC3)c1,0.5,4.2,1.3,-15.0,61.2*,1.8,26.5,
C=CCc1cccc(C=NNC(=O)CCCNc2ccc(C)cc2)c1O,x,x,1.9,x,x,x,x,
CCOC(=O)c1cnc2ccc(OCC)cc2c1NCc1ccccc1,0.4,-3.9,-104.8,-21.2,65.8*,1.2,-7.3,
COc1ccc(CCCC(=O)NCC(=O)N/N=C/c2cc(Cl)ccc2OC)cc1,-0.2,-2.1,x,-0.4,82.8*,1.6,55.4*,Diaph ctr 10uM=59.1*;Diaph ctr 30uM=53.3*
COc1ccc(OCC(=O)NNC(=O)c2cccs2)cc1,0.0,2.2,0.9,1.8,-9.7,-3.4,x,
COc1ccc(OC)c(C=NNC(=O)CNC(=O)c2ccc(S(=O)(=O)N3CCCC3)cc2)c1,x,x,-71.4,x,x,x,x,
N#Cc1c(-c2ccco2)c2c([nH]c1=S)CCCC2,1.0,-0.7,-1.8,1.3,71.1*,3.6,34.4,
CCn1c(SCC(=O)Nc2ccccc2OC)nnc1-c1cnccn1,-0.3,6.1,2.1,1.7,77.6*,-5.4,52.8*,Diaph ctr 10uM=43.2;Diaph ctr 30uM=45.0
CCOC(=O)c1ccc(COC(=O)c2ccc3c(c2)-c2ccccc2C3=O)cc1,-0.2,-3.4,1.2,-2.1,-2.3,0.8,x,
O=C(COc1cccc(F)c1)Nc1nc(-c2ccccn2)cs1,1.1,x,x,58.7*,61.5*,x,6.4,
O=C(NN=Cc1cn(-c2ccccc2)nc1-c1cccnc1)c1cccnc1,x,x,5.0,x,x,x,x,
NC(=O)c1c(NC(=O)CCCn2cnc([N+](=O)[O-])n2)sc2c1CCCC2,0.0,-9.9,-1.1,-2.1,75.8*,-12.5,42.3,
COC(=O)c1ccccc1N/C=C1\CCc2c(c(C)nn2-c2ccccn2)C1=O,0.1,2.1,-2.1,9.7,74.2*,-1.3,63.9*,Diaph ctr 10uM=11.8;Diaph ctr 30uM=-3.7
Cc1ccc(/C=C/C(=O)N2CCN(S(=O)(=O)/C=C/c3ccccc3)CC2)o1,-0.1,-0.9,6.0,-0.7,63.4*,-2.6,15.5,
CCN(CC)c1ccc(C=Nc2ccccc2C)c(O)c1,0.0,8.2,5.2,-5.3,59.2*,1.8,28.2,
S=c1nc2[nH]c3ccccc3c2n[nH]1,-0.1,2.0,6.1,6.5,66.4*,-5.4,10.4,
CC(=NN=C(N)N)c1ccc(Cl)c(Cl)c1,x,x,11.8,x,x,x,x,
SMILES,aDG glyco up,B2AR ag,UCH37 inh,H9c2 protect,PfGluPho inh,HKDC1 inh,PfG6PD confirm,others
CCOc1ccc(CNC(=S)NN=Cc2cccnc2)cc1,x,x,2.6,x,x,x,x,
COc1ccc(Nc2nc(NCc3ccco3)nc(NN=Cc3ccccc3F)n2)cc1,x,x,1.6,x,x,x,x,
O=C1c2ccccc2C(O)(c2ccccc2)N1C1CC1 (stereo not drawn),0.1,4.5,0.3,-3.2,9.5,-4.0,x,
CN(C)CC1CCC/C(=C/c2ccc(Cl)cc2)C1=O (stereo not drawn),-0.5,17.6,x,-16.5,60.4*,30.9,20.9,
COc1cc(C=NN2CCN(C3c4ccccc4-c4ccccc43)CC2)cc(OC)c1OC,x,x,5.2,x,x,x,x,
CN(N=Cc1cc(Br)cc(Br)c1O)c1ccccc1,x,x,6.0,x,x,x,x,
Nc1nc2c(s1)CCc1ccccc1-2,0.2,-3.8,1.5,-8.4,36.8,16.3,x,
CNC(=O)COC(=O)c1ccccc1C(=O)c1ccc(Cl)c([N+](=O)[O-])c1,-0.1,16.4,5.9,-22.6,8.9,-3.5,x,
Cc1ccc2nc(-c3ccc(-c4ccccn4)s3)cn2c1,0.5,9.3,i,-12.1,64.6*,3.1,38.9,
N#CC(C(=O)N1CCOCC1)=c1sc(=Cc2ccccn2)c(=O)n1-c1ccccc1,x,x,-0.9,x,x,x,x,
CCc1ccc(NC(=O)c2c(Cl)nc(C)c(Cl)c2C)cc1,1.2,-5.5,x,-6.7,84.2*,-7.9,46.5,
Cc1ccc2nc(N(CCCN(C)C)C(=O)c3ccc4ncsc4c3)sc2c1,0.0,14.7,0.2,4.9,59.7*,0.7,-7.5,
CN(c1ccccc1)S(=O)(=O)c1cccc(C(=O)NC2CCCC2)c1,0.0,-7.4,-2.0,2.7,14.6,-4.0,x,
COc1ccccc1OCCCn1cc(C#N)c2ccccc21,0.0,2.0,1.5,11.9,113.0*,3.4,69.2*,Diaph ctr 10uM=64.6*;Diaph ctr 30uM=57.7*
CCOC(=O)c1cc(-c2csc(NN=Cc3ccccc3Cl)n2)on1,x,x,-75.9,x,x,x,x,

# Source: PubChem BioAssay (several laboratories)
